Screening results: PubChem BioAssay, Johns Hopkins Ion Channel Center
TRPC4 PAM = allosteric potentiators of mouse TRPC4 channel. B-score at 10 µM. HEK293 TRPC4beta/mu-opioid, DAMGO EC20, Fluo-4 Ca2+ flux; stronger effect = higher value. 310,000 tested, 0.42% active. Q9QUQ5;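 active = B-score of calcium response area above 5 SD of library B-scores, with initial fluorescence ratio within 5 SD of library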
TRPC4 act = TRPC4 (mouse) channel activation | Q9QUQ5 | HEK293 TRPC4beta/mu-opioid, Fluo4 calcium fluorescence; stronger effect = higher value | B-score at 10 µM | 310,000 tested, 0.49% active | AID 2237;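 active = B-score above 5 SD of library B-scores, and initial fluorescence ratio not above library mean plus 5 SD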;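 also: positive B-score marks a calcium rise read as TRPC4 activation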
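Technique: kinetic Fluo4 calcium fluorescence; Test system: TRPC4beta and mu-opioid receptor HEK293 stable cells; Measure: B-scored integrated calcium fluorescence ratio; Benchmarks: low control buffer alone, high control maximal DAMGO; Schedule: 45 min room-temperature Fluo4 loading, 110 s read.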
TRPC4 inh = TRPC4 (mouse) channel inhibition; HEK293 TRPC4beta/mu-opioid, DAMGO-evoked Fluo4 calcium flux; stronger effect = lower value; B-score at 10 µM; 300,000 tested, 0.39% active;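 active = B-score over 3 SD under the library average, no early fluorescence shift, positive overall ratio signal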
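System: stable TRPC4beta/mu-opioid receptor HEK293 cells; Dosing: single-point compound dosing; Measured by: Fluo4 Ca2+ flux fluorescence; Read-out basis: per-well B score of integrated baseline-normalized Fluo4 ratio.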
TRPC6 activator = mouse TRPC6 channel activation; HEK293-TRPC6 membrane potential dye fluorescence; stronger effect = higher value; 310,000 tested, 0.13% active; B-score at 10 µM; Q61143;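 active = B-score of the integrated fluorescence ratio above library mean plus 3 SD, and starting fluorescence ratio within library mean plus 5 SD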;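 also: higher score means more depolarization so channel activation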
TRPC6 inhibitor = mouse TRPC6 channel inhibition | Q61143 | HEK293-TRPC6, membrane potential dye, ACh-evoked depolarization; stronger effect = lower value | B-score at 10 µM | 310,000 tested, 1.1% active;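 active = B-score under library mean minus 3 SD, initial fluorescence not abnormally high, positive integrated signal ratio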;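 also: B-score derived from integrated fluorescence ratio over the kinetic read; more negative B-score means stronger inhibition of depolarization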
Of the large screens only hits and unclear results are named; the others gave an inactive call. A selection: hits, their analogues and other compounds. The true share with any hit is near 2.3%.

CCNC(=O)CC1C(=O)N(c2ccc(C)cc2)C(=O)N1CCOC (stereo not drawn)	none
O=c1c2cc(Br)ccc2nc(-c2cccc(C(F)(F)F)c2)n1O	TRPC4 act 193
CCN1CCCC1CNS(=O)(=O)c1c(C)cc(C)cc1C (stereo not drawn)	TRPC4 act 86
O=C(c1ccc([N+](=O)[O-])cc1)N1CCN(c2ncc(Br)cn2)CC1	TRPC4 act 219
O=C(COC(=O)c1c(Cl)ccc(Cl)c1Cl)NC1CCS(=O)(=O)C1 (stereo not drawn)	none
CCCN(CCC)CCNC(=O)CCC(=O)Nc1ccc2nc(N3CCOCC3)cc(C)c2c1	TRPC4 act 97
CCOC(=O)C1CCCN(CCC(=O)Nc2cccc(C)c2)C1 (stereo not drawn)	TRPC4 act 54
CCC(=O)N1CCN(c2ccc(NC(=O)COc3ccccc3Cl)cc2)CC1	none
Cc1cc(Nc2ncc(Cl)cc2Cl)n(-c2ccccc2C)n1	TRPC4 inh -7
O=C(CN1CCN(Cc2ccccc2Cl)CC1)N=Nc1c(O)[nH]c2ccccc12	TRPC4 inh -6
COc1ccc(/C=N/NC(=O)CN2CCS(=O)(=O)CC2)cc1	none
Cc1ccnc(SCC(=O)NC2CCCCCC2)n1	none
O=C(CSc1nnc(NC(=O)c2ccccc2F)s1)NCc1ccco1	none
CN(C)C(CNC(=O)NC1CCCCC1)c1cccnc1 (stereo not drawn)	TRPC4 act 105
CCC1(c2ccc(F)cc2)NC(=O)N(CC(=O)Nc2cccc(S(=O)(=O)N3CCCCC3)c2)C1=O (stereo not drawn)	TRPC4 PAM 12
CCC(C(=O)OCC(=O)Nc1c(Cl)cccc1Cl)c1ccccc1 (stereo not drawn)	none
Cc1cc(Cl)cc(C)c1OCCn1ccnc1	none
O=C(COC(=O)Cc1ccc(-c2ccccc2)cc1)NCc1ccccc1	none
Cc1ccc(CN(C(=O)c2cc(=O)c3cc(Cl)c(C)cc3o2)C2CCS(=O)(=O)C2)cc1 (stereo not drawn)	TRPC4 PAM 19
COc1ccc2oc(CS(=O)c3ccccc3)c(C(=O)O)c2c1 (stereo not drawn)	none
COc1cccc2[nH]c3c(N4CCN(Cc5ccc6c(c5)OCO6)CC4)ncnc3c12	TRPC6 inhibitor -6.7
CCCCCCCCn1c2c(c(=N)c3ccccc31)CCC2	none
Cc1[nH]c2ccccc2c1C(c1ccccn1)N1CCCC1 (stereo not drawn)	none
COc1ccc(OC)c(CN2CCC(CO)(CCOc3ccccc3)CC2)c1	none
Cc1ccc(OCc2ccc(C(=O)N3CCCC3)o2)cc1C	none
Cc1ccccc1-c1nc(CS(=O)(=O)CC(=O)N2CCOCC2)c(C)o1	none
C=CCC1(Cl)C(=O)C(Cl)=C(N2CCN(C)CC2)C1(OC)OC (stereo not drawn)	none
O=C(Nc1ccccc1N1CCOCC1)c1cccc2c(Br)cccc12	none
CC(=O)c1c(C)[nH]c(C(=O)CN2C(=O)NC(C)(c3ccc(C)cc3)C2=O)c1C (stereo not drawn)	TRPC4 act 44
Nc1ncc2c(n1)-c1ccccc1CC2	none
CC(=O)Nc1ccc(Nc2ccc3c4c(cc(=O)n3C)-c3ccccc3C(=O)c24)cc1	none
Cc1ccc(C(=O)NNC(=S)NC(=O)c2ccco2)cc1	TRPC4 act 133
O=C(c1cc(C2CC2)on1)N1CCCC(N2CCN(c3ccc(F)cc3)CC2)C1 (stereo not drawn)	none
Cc1cc(OCC(=O)NC(C)C)cc(C)c1Br	none
Cc1cc(N2CCOCC2)nc2ccc(NC(=O)CCC(=O)N3CCN(c4ccc(F)cc4)CC3)cc12	none
CC1=CC(=O)C=C(C)C1=NOS(=O)(=O)c1ccccc1	none
CCc1sc(N(C(=O)Cc2ccccc2)c2ccccc2)nc1-c1ccccc1	none
CCC(C)C(NC(=O)OCc1ccccc1)C(=O)NCC(c1ccccc1)N(C)C (stereo not drawn)	TRPC4 inh -5
Cc1oc(-c2ccccc2F)nc1CS(=O)(=O)CC(=O)NCCCN1CC(C)CC(C)C1 (stereo not drawn)	TRPC4 act 57
CCCn1c(C(C)Nc2nc(-c3cc(Cl)c(N)c(Cl)c3)cs2)nc2cc(Cl)c(N3CCCCC3)cc21 (stereo not drawn)	none
O=C(COC(=O)c1cccc([N+](=O)[O-])c1)c1ccc2c(c1)OCO2	TRPC4 inh -7
